Laboratory results from ChEMBL document CHEMBL2417474, “Synthesis, antiproliferative and anti-inflammatory activities of some novel 6-aryl-2-(p-(methanesulfonyl)phenyl)-4,5-dihydropyridazi-3(2H)-ones” (Eur J Med Chem, 2013).

What was measured:
Format in all cases: functional
MDA-MB-231 [1] = experiment: Growth inhibition of human MDA-MB-231 cells after 48 hrs by sulforhodamine B assay; details: MDA-MB-231, 48 h
In short: (§1)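 NCI 60-cell-line panel grown in RPMI-type medium with 5% fetal calf serum and 2 mM L-glutamine. Cells preincubated 24 h, then exposed continuously for 48 h to compound in DMSO at 10^-4 to 10^-8 M (five 10-fold levels). Growth read by SRB protein stain. GI50 is the concentration giving a 50% reduction in net protein increase relative to control cells.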

OVCAR-4 [2] = experiment: Growth inhibition of human OVCAR4 cells assessed as cell growth at 10 uM after 48 hrs by sulforhodamine B assay; details: OVCAR-4, 48 h, read-out: Activity
MDA-MB-231 [3] = experiment: Growth inhibition of human MDA-MB-231 cells assessed as cell growth at 10 uM after 48 hrs by sulforhodamine B assay; details: MDA-MB-231, 48 h, read-out: Activity
TK-10 = experiment: Growth inhibition of human TK10 cells after 48 hrs by sulforhodamine B assay; details: TK-10, 48 h
In short: (§2)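 NCI 60-line panel. Cells were grown in medium with 5% fetal calf serum and 2 mM L-glutamine and preincubated 24 h in plates. Compound in DMSO was added at 10^-4 to 10^-8 M (five 10-fold levels), with continuous exposure for 48 h. Growth was read by SRB protein staining. GI50 is the concentration giving 50% reduction in net protein increase versus control cells.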

HCT-116 = experiment: Growth inhibition of human HCT116 cells assessed as cell growth at 10 uM after 48 hrs by sulforhodamine B assay; details: HCT-116, 48 h, read-out: Activity
SK-MEL-2 = experiment: Growth inhibition of human SK-MEL-2 cells after 48 hrs by sulforhodamine B assay; details: SK-MEL-2, 48 h
In short: (§3)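 NCI 60-cell-line panel. Cells were grown in medium with 5% fetal calf serum and 2 mM L-glutamine, then preincubated 24 h in plates. Compounds were added from DMSO at five 10-fold concentrations from 100 to 0.01 µM and left on cells continuously for 48 h. Cell growth was read by sulforhodamine B protein stain. GI50 is the concentration that halves net protein increase relative to control cells.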

SK-MEL-28 = experiment: Growth inhibition of human SK-MEL-28 cells after 48 hrs by sulforhodamine B assay; details: SK-MEL-28, 48 h; in short: as §3
MDA-MB-435 = experiment: Growth inhibition of human MDA-MB-435 cells after 48 hrs by sulforhodamine B assay; details: MDA-MB-435, 48 h; in short: as §3
DU-145 = experiment: Growth inhibition of human DU145 cells after 48 hrs by sulforhodamine B assay; details: DU-145, 48 h; in short: as §1
HOP-92 = experiment: Growth inhibition of human HOP92 cells assessed as cell growth at 10 uM after 48 hrs by sulforhodamine B assay; details: HOP-92, 48 h, read-out: Activity
CAKI-1 = experiment: Growth inhibition of human CAKI-1 cells after 48 hrs by sulforhodamine B assay; details: CAKI-1, 48 h; in short: as §1
LOX IMVI [4] = experiment: Growth inhibition of human LOXIMVI cells after 48 hrs by sulforhodamine B assay; in short: as §1
UACC-257 = experiment: Growth inhibition of human UACC257 cells after 48 hrs by sulforhodamine B assay; details: UACC-257, 48 h; in short: as §2
Rattus norvegicus = experiment: Antiinflammatory activity in Wistar rat assessed as inhibition of carrageenan-induced paw edema at 0.05 mmol/kg, po administered 30 mins prior challenge measured after 3 hrs
In short: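 Wistar rats of either sex, 150–175 g, fasted 16 h, 6 per group. Dosed orally at 0.05 mmol/kg, suspended in 1% CMC in water (10 ml/kg). 30 min later, 0.1 ml of 1% carrageenan in saline injected subplantar into the left hind paw. Paw volume read by plethysmometer at 0, 3 and 5 h. % inhibition = (1 − Vt/Vc) × 100 against the vehicle group.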

PC-3 = experiment: Growth inhibition of human PC3 cells assessed as cell growth at 10 uM after 48 hrs by sulforhodamine B assay; details: PC-3, 48 h, read-out: Activity
OVCAR-4 [5] = experiment: Growth inhibition of human OVCAR4 cells after 48 hrs by sulforhodamine B assay; details: OVCAR-4, 48 h; in short: as §3
OVCAR-3 = experiment: Growth inhibition of human OVCAR3 cells after 48 hrs by sulforhodamine B assay; details: OVCAR-3, 48 h; in short: as §3
UACC-62 = experiment: Growth inhibition of human UACC62 cells after 48 hrs by sulforhodamine B assay; details: UACC-62, 48 h; in short: as §2
SK-MEL-5 = experiment: Growth inhibition of human SK-MEL-5 cells assessed as cell growth at 10 uM after 48 hrs by sulforhodamine B assay; details: SK-MEL-5, 48 h, read-out: Activity
T47D = experiment: Growth inhibition of human T47D cells assessed as cell growth at 10 uM after 48 hrs by sulforhodamine B assay; details: read-out: Activity
In short: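 Single-dose NCI screen. Tumor lines were cultured in medium with 5% fetal calf serum and 2 mM L-glutamine, preincubated 24 h, then given compound in DMSO. After 48 h continuous exposure, cell growth was estimated by sulforhodamine B protein assay.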

LOX IMVI [6] = experiment: Growth inhibition of human LOXIMVI cells assessed as cell growth at 10 uM after 48 hrs by sulforhodamine B assay; details: read-out: Activity
MCF7 = experiment: Growth inhibition of human MCF7 cells assessed as cell growth at 10 uM after 48 hrs by sulforhodamine B assay; details: MCF7, 48 h, read-out: Activity
SN12C = experiment: Growth inhibition of human SN12C cells assessed as cell growth at 10 uM after 48 hrs by sulforhodamine B assay; details: read-out: Activity
RXF 393 = experiment: Growth inhibition of human RXF393 cells assessed as cell growth at 10 uM after 48 hrs by sulforhodamine B assay; details: RXF 393, 48 h, read-out: Activity
HT-29 = experiment: Growth inhibition of human HT-29 cells after 48 hrs by sulforhodamine B assay; details: HT-29, 48 h; in short: as §1
UO-31 = experiment: Growth inhibition of human UO31 cells after 48 hrs by sulforhodamine B assay; details: UO-31, 48 h; in short: as §2
SNB-19 = experiment: Growth inhibition of human SNB19 cells after 48 hrs by sulforhodamine B assay; details: SNB-19, 48 h; in short: as §3
SF-539 = experiment: Growth inhibition of human SF539 cells assessed as cell growth at 10 uM after 48 hrs by sulforhodamine B assay; details: SF-539, 48 h, read-out: Activity
[7] = read-out: LC50 (the source's name)

## Cc1ccc(C2=NN(c3ccc(S(C)(=O)=O)cc3)C(=O)CC2)cc1
MDA-MB-231 [1]
  GI50: 0.83 µM
  LC50: > 100 µM
  TGI: > 100 µM
OVCAR-4 [2]
  growth at 10 µM: 60.8%
MDA-MB-231 [3]
  growth at 10 µM: 47.8%
TK-10
  GI50: 7.69 µM
  TGI: > 100 µM
TK-10; [7]
  CC50: > 100 µM
HCT-116
  growth at 10 µM: 17.7%
SK-MEL-2
  GI50: 0.43 µM
  LC50: > 100 µM
  TGI: > 100 µM
SK-MEL-28
  GI50: 0.66 µM
  TGI: > 100 µM
SK-MEL-28; [7]
  CC50: > 100 µM
MDA-MB-435
  GI50: 0.12 µM
  LC50 (concentration killing 50% of starting cells): > 100 µM
  TGI: 0.39 µM
DU-145
  GI50: 2.91 µM
  TGI: > 100 µM
DU-145; [7]
  CC50: > 100 µM
HOP-92
  growth at 10 µM: 60.9%
CAKI-1
  GI50: 0.29 µM
  LC50 (lethal concentration, 50% cell kill): > 100 µM
LOX IMVI [4]
  GI50: 0.74 µM
  TGI: > 100 µM
LOX IMVI [4]; [7]
  CC50: > 100 µM
UACC-257
  GI50: 0.61 µM
  LC50 (concentration killing 50% of cells): > 100 µM
  TGI: > 100 µM
Rattus norvegicus
  inhibition in vivo at 50 µmol/kg: 46.7%
PC-3
  growth at 10 µM: 29.3%
OVCAR-4 [5]
  GI50: > 100 µM
  LC50: > 100 µM
  TGI: > 100 µM
OVCAR-3
  GI50: 0.36 µM
  LC50 (lethal concentration, 50% net cell kill): > 100 µM
  TGI: 3.33 µM
UACC-62
  GI50: 0.46 µM
  LC50 (50% net cell kill concentration): > 100 µM
  TGI: > 100 µM
SK-MEL-5
  growth at 10 µM: 13.9%
T47D
  growth at 10 µM: 32.7%
LOX IMVI [6]
  growth at 10 µM: 33.7%
MCF7
  growth at 10 µM: 16.2%
SN12C
  growth at 10 µM: 39.7%
RXF 393
  growth at 10 µM: 15.4%
HT-29
  GI50: 0.33 µM
  LC50 (50% lethal concentration): > 100 µM
  TGI: 10 µM
UO-31
  GI50: 4.72 µM
  LC50 (concentration killing 50% of cells): > 100 µM
  TGI: > 100 µM
SNB-19
  GI50: 1.25 µM
  TGI: > 100 µM
SNB-19; [7]
  CC50: > 100 µM
SF-539
  growth at 10 µM: -7.93%
